These results are taken from PubChem BioAssay AID504511 (The Scripps Research Institute Molecular Screening Center, 2011).

This assay in a line: viability loss of mouse T cells – cell-based, absorbance, serum-free and serum media, cytotoxicity control for PAFAH2 inhibitor project, late-stage follow-up (AID 504511). Conditions: BW5147 murine T cells viability, WST-1 absorbance. A digest of the protocol: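 Detection: WST-1 absorbance. Material: murine BW5147-derived T cells. Compound: Seven-point fivefold dilution series, top final dose 50 µM. Times: 48 h compound exposure of cells at 37 °C.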

The source made the active and inactive calls.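 The calls were made as follows: active = cytotoxic compound whose concentration leaving half the cells alive is below 5 µM in either medium; inactive = the rest.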 A value given as a limit tells only on which side of the number the result lay.

Take `O=C(N1CCCC1)n1ncc(-c2ccc(-c3ccccc3)cc2)n1`: the CC50 by setting is: (serum-free media) 35 µM (inactive); (with FCS) > 50 µM (inactive).
The corresponding values for `O=C(N1CCCC1)n1ncc(-c2ccc(Oc3ccccc3)cc2)n1` are 48 µM (inactive) and > 50 µM (inactive).

What is called CC50 is the concentration at which the toxic effect on the cells reaches its halfway point.
